Series [1] has as its system Plasmodium falciparum. In words: Antiplasmodial activity against chloroquine-resistant Plasmodium falciparum K1 measured after 72 hrs by lactate dehydrogenase assay. In kind it is functional, organism-based. The conditions noted are these: K1, 72 h. In a few lines: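 In vitro lactate dehydrogenase read-out on the chloroquine-resistant P. falciparum K1 strain; chloroquine was the reference drug.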

Series [2] has as its system Staphylococcus aureus. Kind of series: Antibacterial activity against Staphylococcus aureus ATCC6538. In kind it is functional, organism-based. The gist of the method:
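S. aureus panel with doxycycline as reference drug; IC50 reported in µM.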

A short description of series [3]: Cytotoxicity against human MRC5 cells measured after 7 days by MTT assay. Type of series: cell-based. The conditions noted are these: time 7 day. The gist of the method:
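MRC-5 human foetal lung fibroblasts; tamoxifen as positive control; IC50 reported in µM.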
In general terms: Tetrazolium dyes change colour on reduction, which living cells bring about.

Series [4] deals with Candida albicans. In words: Antifungal activity against Candida albicans ATCC59630. In kind it is functional, organism-based. In a few lines:
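C. albicans panel with flucytosine as reference drug; IC50 reported in µM.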

The nature of series [5]: Selectivity index, ratio of CC50 for cytotoxicity against human MRC5 cells to IC50 for antiplasmodial activity against chloroquine-resistant plasmodium falciparum K1. Type of series: toxicity, cell-based. The conditions noted are these: read-out: Ratio CC50/IC50. In a few lines: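 Ratio of the MRC-5 value (human foetal lung fibroblasts, tamoxifen as cytotoxicity control) to the P. falciparum K1 value (lactate dehydrogenase assay, chloroquine control).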

Bounds are passed on as bounds.

As a reminder, the IC50 is the concentration at which inhibition is half-maximal. By CC50 is commonly meant the concentration giving 50% cytotoxicity. Consider `CC1(C)CC[C@]2(C(=O)O[C@@H]3O[C@H](CO)[C@@H](O)[C@H](O)[C@H]3O)CC[C@]3(C)C(=CC(=O)[C@@H]4[C@@]5(C)C[C@@H](O)[C@H](O)[C@@](C)(CO)[C@@H]5CC[C@]43C)[C@@H]2[C@@H]1O`, for which the half-inhibitory concentration (IC50) is 13.9 µM in series [1], more than 64 µM in series [2] and more than 64 µM in series [4]. In series [3], this compound gave a CC50 at 168 h of more than 64 µM. Besides, the selectivity ratio in series [5] is more than 4.6.

For `CC1(C)CC[C@]2(C(=O)O)CC[C@]3(C)C(=CC(=O)[C@@H]4[C@@]5(C)C[C@@H](O)[C@H](O)[C@@](C)(CO)[C@@H]5CC[C@]43C)[C@@H]2[C@H]1O`, the values for the IC50 in series [1], in series [2] and in series [4] were 10.1 µM, more than 64 µM and more than 64 µM, respectively. The half-maximal cytotoxic concentration (CC50) at 168 h in series [3] is more than 64 µM. Besides, the selectivity ratio in series [5] was more than 6.3.

For the compound `CC1(C)CC[C@]2(C(=O)O[C@@H]3O[C@H](CO)[C@@H](O)[C@H](O)[C@H]3O)CC[C@]3(C)C(=CC(=O)[C@@H]4[C@@]5(C)C[C@@H](O)[C@H](O)[C@@](C)(CO)[C@@H]5CC[C@]43C)[C@@H]2[C@H]1O`, the IC50 was 11.3 µM in series [1], more than 64 µM in series [2] and more than 64 µM in series [4]. In series [3], this compound showed a CC50 at 168 h of more than 64 µM. Also, the selectivity ratio in series [5] was more than 5.7.

As to `C[C@]1(CO)CC[C@]2(C(=O)O)CC[C@]3(C)C(=CC[C@@H]4[C@@]5(C)C[C@@H](O)[C@H](O)[C@@](C)(CO)[C@@H]5CC[C@]43C)[C@@H]2C1`, the IC50 in series [1] is 48.9 µM; in series [2] it was more than 64 µM; in series [4], more than 64 µM. In series [3], this compound showed a CC50 at 168 h of more than 64 µM. Moreover, the selectivity ratio in series [5] was more than 1.31.

Take `CC1(C)CC[C@]2(C(=O)O)CC[C@]3(C)C(=CC(=O)[C@@H]4[C@@]5(C)C[C@@H](O)[C@H](O)[C@](C)(CO)[C@@H]5CC[C@]43C)[C@@H]2[C@@H]1O`: the values for the IC50 in series [1], in series [2] and in series [4] were 6.1 µM, more than 64 µM and more than 64 µM, respectively. The same compound displayed a CC50 at 168 h in series [3] of more than 64 µM. Moreover, the selectivity ratio in series [5] was more than 10.5.

Take `CC1(C)C=C2C3=CC(=O)[C@@H]4[C@@]5(C)C[C@@H](O)[C@H](O)[C@@](C)(CO)[C@@H]5CC[C@@]4(C)[C@]3(C)CC[C@@]2(C(=O)O)CC1`: the figures for the concentration for half-maximal inhibition (IC50) in series [1], in series [2] and in series [4] were 6.9 µM, more than 64 µM and more than 64 µM, respectively. In series [3], this compound had a half-maximal cytotoxic concentration (CC50) at 168 h of more than 64 µM. In series [5], the selectivity ratio was more than 9.27.

Turning to `CC1(C)CC[C@]2(C(=O)O)CC[C@]3(C)C(=CC(=O)[C@@H]4[C@@]5(C)C[C@@H](O)[C@H](O)[C@](C)(CO)[C@@H]5CC[C@]43C)[C@@H]2[C@H]1O`, the IC50 in series [1] is 6.1 µM; in series [2], more than 64 µM; in series [4], more than 64 µM. The same compound had a CC50 at 168 h in series [3] of more than 64 µM. Further, the selectivity ratio in series [5] is more than 10.5.

For the compound `CC1(C)CC[C@]2(C(=O)O[C@@H]3O[C@H](CO)[C@@H](O)[C@H](O)[C@H]3O)CC[C@]3(C)C(=CC(=O)[C@@H]4[C@@]5(C)C[C@@H](O)[C@H](O)[C@](C)(CO)[C@@H]5CC[C@]43C)[C@@H]2[C@H]1O`, the concentration for half-maximal inhibition (IC50) in series [1] was 9.1 µM; in series [2], more than 64 µM; in series [4], more than 64 µM. The compound further showed a CC50 at 168 h in series [3] of more than 64 µM. Moreover, the selectivity ratio in series [5] was more than 7.

For `C[C@H]1c2cccc(O)c2C(=O)C2=C(O)[C@]3(O)C(=O)C(C(N)=O)=C(O)[C@@H](N(C)C)[C@@H]3[C@@H](O)[C@@H]21` [DOXYCYCLINE], the IC50 in series [2] came to 0.28 µM.

Turning to `Nc1nc(=O)[nH]cc1F` [FLUCYTOSINE], inhibition in series [4] was half-maximal at 0.7 µM (IC50).

(Values after ChEMBL document CHEMBL4834407, “Antiplasmodial Oleanane Triterpenoids from Terminalia albida Root Bark” (J Nat Prod, 2021).)
